Data set [1] in a line: Antiradical activity against 2,2'-azobis-amidinopropane-induced linoleic acid peroxidation assessed as ratio of total oxyradical scavenging capacity to Trolox C. The data set is classed as physicochemical. The method in brief: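 Linoleic acid (0.63 mM) was autoxidized by 1 mM ABAP in 0.05 M phosphate buffer (pH 7.4) with 0.02% Lubrol, in air at 37 °C. Conjugated-diene formation was followed at 234 nm. Inhibitor was added once autoxidation ran at constant rate. Efficiency is expressed relative to Trolox C, with stoichiometric factors taken from lag-time ratios and Trolox n set at 2.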

Data set [2] has as its system Radical scavenging activity. The experiment in a line: Antioxidant activity assessed as [drug]/[DPPH]causing 50% DPPH radical scavenging activity after 5 mins. It counts as functional. Summed up:
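DPPH reacted with scavenger at 25 °C in 1.5 mL EtOH plus 0.5 mL 0.2 M acetate buffer (pH 5.5). DPPH started at 50–100 µM and test scavengers at 0.5–25 µM. Percent DPPH scavenging was read after 5 min and plotted against the [scavenger]/[DPPH] ratio. ECR50 is the ratio giving 50% scavenging.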
A general note: The DPPH test is a chemical assay of radical scavenging.

On to `Oc1cccc(O)c1` [RESORCINOL], for which the Ratio in data set [1] is 1.7. In addition, in data set [2], the Activity came out at 0.29.

For the molecule `CC1(C)CC(O)CC(C)(C)N1[O]` [TEMPOL], the Ratio in data set [1] is given as 0.4. The Activity in data set [2] was 64.

Values taken from ChEMBL document CHEMBL1153279, “Antioxidant and antiradical activities of resorcinarene tetranitroxides” (Bioorg Med Chem Lett, 2009).
